Source: PubChem BioAssay
Only some compounds are listed: those with a hit (about 2.9% of all), similar ones and a draw of the others.
PfGluPho inh: PfG6PD (Plasmodium falciparum) enzyme inhibition; 350,000 compounds, 0.78% hits; AID 504690; inhibition, % at 20 µM; PfGluPho enzyme, NADPH resazurin-diaphorase fluorescence;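 active = inhibition reaching at least a set limit at 20 µM in the primary screen, cut at about 59% in these data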
EBNA-1 inhibitor: blocks EBNA-1 binding to DNA | EBNA-1 DNA binding, fluorescence polarization | inhibition, % at 14.8 µM | 300,000 compounds, 0.34% hits | AID 1950; in the data active = inhibition above about 28%
PfM18AAP inh: PfM18AAP enzyme inhibition; inhibition, % at 7.35 µM; 290,000 compounds, 1.2% hits; recombinant PfM18AAP, H-Glu-NHMec fluorogenic cleavage;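 active = inhibition above the campaign mean inhibition over all tested compounds plus 3 SD, cut at about 28% in these data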
UBC13 polyUb: blocks human UBC13 polyubiquitin chain formation; inhibition, % at 20 µM; AID 485273; 330,000 compounds, 0.47% hits; P61088; TR-FRET; in the data active = inhibition above about 45%, passing the limit was not always enough; inconclusive = no clear call, values can overlap the other calls
Target sequence (P61088 whole entry, looked up): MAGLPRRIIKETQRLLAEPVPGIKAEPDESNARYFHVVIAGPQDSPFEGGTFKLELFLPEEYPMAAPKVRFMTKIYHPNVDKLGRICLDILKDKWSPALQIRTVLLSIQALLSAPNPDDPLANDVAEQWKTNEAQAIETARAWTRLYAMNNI
ZTA counter: blocks Epstein-Barr virus ZTA, an EBNA-1 counter-screen; 320,000 compounds, 0.15% hits; ZTA-DNA binding, fluorescence polarization; P03206; inhibition, % at 11 µM; AID 2234; in the data active = inhibition above about 33%
Apaf1 inhib: human Apaf-1 inhibition; AID 489030; reconstituted apoptosome caspase-3 activity, DEVD-Rh110 fluorescence; inhibition, % at 20 µM; 330,000 compounds, 0.71% hits; active = inhibition of at least 40% at 20 µM
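Assay system – apoptosome proteins · Medium – Hepes buffer, pH 7.5 · Also added – cytochrome c with DEVD-Rh110 · Timing – 30 min compound preincubation, 50 min activation, room temperature · Detection – Rh110 fluorescence, excitation 480 nm, emission 540 nm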
Casp3 counter: inhibits human caspase-3 in UBC13 counter-screen; inhibition, % at 20 µM; shares compounds with UBC13 polyUb; 1,400 compounds, 4% hits; Recombinant caspase-3, Caspase-Glo 3/7 luminescence, 60 min;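 active = mean inhibition across replicates above about 26%, limit read from the data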
Target sequence (P42574 whole entry, looked up): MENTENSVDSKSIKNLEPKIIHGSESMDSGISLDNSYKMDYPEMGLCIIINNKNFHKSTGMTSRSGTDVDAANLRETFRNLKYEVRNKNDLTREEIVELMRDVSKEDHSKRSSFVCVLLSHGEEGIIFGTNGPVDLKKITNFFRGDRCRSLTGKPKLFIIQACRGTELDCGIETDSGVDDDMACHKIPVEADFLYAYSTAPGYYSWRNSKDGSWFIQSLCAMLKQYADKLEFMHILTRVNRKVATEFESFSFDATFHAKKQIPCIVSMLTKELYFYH
UBC13 confirm: confirmation of human UBC13 polyubiquitin inhibitors; UBC13 polyubiquitination, TR-FRET, biochemical; inhibition, % at 10 µM; shares compounds with UBC13 polyUb; 1,400 compounds, 68% hits; in the data active = inhibition above about 45%; inconclusive = no clear call, values can overlap the other calls
Numbers stand for hits; - = inactive; ? = inconclusive; . = no result given.

SMILES	PfGluPho inh	EBNA-1 inhibitor	PfM18AAP inh	UBC13 polyUb	ZTA counter	Apaf1 inhib	Casp3 counter	UBC13 confirm
COc1ccc(C2c3ccc4ccccc4c3Oc3ncn(CCCN(C)C)c(=N)c32)cc1 (stereo unspecified)	-	-	-	61	-	-	-	48
COc1cc2c3c(c1)c(N=NC(N)=S)c(O)n3C(C)(C)C=C2C	-	-	-	80	-	-	-	84
COc1ccc(/C=N/NC(=O)CSCc2ccc([N+](=O)[O-])cc2)cc1OC	-	-	-	79	-	-	-	71
COc1ccc(C(=O)Oc2c(OC)cc(C(=S)N3CCOCC3)cc2OC)cc1OC	-	-	-	-	-	-	.	.
Cc1ccc(NC(=O)/C=C/c2ccc(S(=O)(=O)N3CCOCC3)cc2)cc1S(=O)(=O)N(C)C	-	.	.	.	.	.	.	.
CCOC(=O)c1c(C)n(-c2ccc(C)cc2)c2ccc(OCC(O)CNCCCO)cc12 (stereo unspecified)	-	-	-	62.0	-	-	-	64.3
O=C(NCCCN1CCc2ccccc2C1)C1CCN(S(=O)(=O)N2CCC3(CC2)OCCO3)CC1	-	-	-	-	-	-	.	.
COc1ccc(NC(=O)CSc2nc3ccsc3c(=O)n2CCCCCC(=O)O)cc1	-	-	-	61.6	-	-	-	78.6
COc1ccc(-n2c(SCc3ccc([N+](=O)[O-])cc3)nnc2-c2ccc(C)cc2)cc1	-	-	-	-	-	-	.	.
COc1ccc(C)c2sc(N(CCCN(C)C)C(=O)c3ccc(S(=O)(=O)N4CCc5ccccc5C4)cc3)nc12	-	-	.	.	-	.	.	.
COc1cc(/C=N/NC(=O)NC2CCCCC2)ccc1O	-	-	-	-	-	-	.	.
C[C@H](NC(=O)c1ccco1)C(=O)NCc1cccs1	-	.	.	-	-	-	.	.
CCCC[C@@H]1CNCCN1CCc1cc(C(F)(F)F)cc(C(F)(F)F)c1	-	-	.	55.4	-	-	-	-
NS(=O)(=O)c1ccc(CCNC(=O)c2cc(-c3ccco3)nc3ccccc23)cc1	-	.	.	51.1	-	-	-	-
NC(N)=N/N=C/c1ccc(OCc2ccccc2)cc1	-	-	-	50.1	-	-	-	53.2
COc1ccc2nc3n(c(=O)c2c1)-c1ccccc1C(=O)NC3Cc1ccccc1 (stereo unspecified)	.	.	.	-	.	-	.	.
CCc1ccccc1OCC(=O)Nc1cccc(S(=O)(=O)NC2=NCCC2)c1	-	.	.	-	-	-	.	.
O=C(Nc1ccc(S(=O)(=O)N2CCCCC2)cc1)c1ccco1	-	-	-	-	-	-	.	.
CCCCCCCCOC(=O)c1c(CSC(=N)N)n(C)c2cc(Br)c(OC(C)=O)cc12	-	-	-	95.5	-	-	-	113.7
COc1ccc(OC)c(C(=O)N2CCC(C(=O)c3ccc(F)cc3)CC2)c1	-	-	-	-	-	-	.	.
Oc1ccccc1Nc1nc(NCc2ccccc2)c2ccccc2n1	-	-	-	50	-	-	-	49
Cc1ccsc1CNc1ncnc2ccc(-c3c(C)noc3C)cc12	-	.	.	46.3	.	-	-	-
Cc1ccc2c(c1)c1nc3ccccc3nc1n2C	-	-	-	53	-	-	-	-
CC(C)(O)c1ccccc1CC[C@@H](SCC1(CC(=O)O)CC1)c1cccc(/C=C/c2ccc3ccc(Cl)cc3n2)c1	-	-	.	-	-	-	.	.
CCC(C)[C@H]1CNCCN1CCc1cc(C(F)(F)F)cc(C(F)(F)F)c1 (stereo partly specified)	-	-	.	59.6	-	-	-	-
SMILES	PfGluPho inh	EBNA-1 inhibitor	PfM18AAP inh	UBC13 polyUb	ZTA counter	Apaf1 inhib	Casp3 counter	UBC13 confirm
CN(C)CCCNC(=O)c1ccc(-c2cc(O)c3ncccc3c2)cc1	-	.	.	112.3	.	-	-	117.9
COc1cc2nc(N(CCCN(C)C)C(=O)c3ccc(S(=O)(=O)N4CCc5ccccc5C4)cc3)sc2cc1OC	-	-	.	71.0	-	-	-	104.8
COc1cc(NC(=S)Nc2ccc(Br)cc2Cl)c(OC)cc1Cl	-	-	-	-	-	-	.	.
C#CCOCCOCCOCCNc1nc(N2CCN(C(=O)[C@H](CCCCN)n3cc(CN)nn3)CC2)nc(N2CCN(C(=O)[C@H](CCC(=O)O)n3cc([C@@H](N)CCCCN)nn3)CC2)n1	-	.	.	105.1	.	-	-	113.7
CN(C)CCCNC(=S)Nc1ccc(Br)cc1	-	-	-	-	-	-	.	.
CCN(CC)c1ccc(NC2=C(Cl)C(=O)c3ccccc3C2=O)cc1	-	-	-	.	-	.	.	.
C=CCc1c(C)[nH]c(=O)[nH]c1=O	-	-	-	-	-	-	.	.
CCOC(=O)c1c(C)n(-c2ccc(C)cc2)c2ccc(OCC(O)CNCC3CCCO3)cc12 (stereo unspecified)	-	-	-	56.3	-	-	-	76.8
Cc1c(C(=O)Nc2ccccc2)sc2nc(-c3ccccc3)cn12	-	-	-	-	-	-	.	.
CN(CC(=O)Nc1ccc(F)cc1)C(=O)c1ccccc1Sc1ccccc1C#N	-	.	.	-	.	-	.	.
N#Cc1ccc(Nc2nc(-c3ccc(O)cc3O)cs2)cc1C(F)(F)F	-	.	.	67.7	-	-	-	55.4
C=COC(=O)CSc1nc(-c2cccs2)ccc1C#N	-	-	-	-	-	-	.	.
COc1ccc(CNC(=O)CSc2nnc3c(n2)[nH]c2ccc(C)cc23)cc1	-	-	-	-	-	-	.	.
Cn1cc(S(=O)(=O)N2CCOCC2)cc1C(=O)NCc1ccccc1Cl	-	-	-	-	-	-	.	.
CC(=O)Oc1ccc(-c2cccc(C(=O)NCCCO)c2)cc1	-	-	-	-	-	-	.	.
CC(=O)Nc1cccc(NC(=O)CSc2ncc(C(=O)Nc3ccc(F)cc3)c(=O)n2C)c1	-	-	.	51.0	-	-	97.4	-
Cc1cccc(C(=O)OCC(=O)NCCCc2ccccc2)c1	-	-	-	-	-	-	.	.
NCC12CC3CC(C1)CC(c1ccc(Cl)cc1)(C3)C2	-	-	-	57.4	-	-	-	76.3
COc1ccc(CCNC(=O)COc2ccc3c(C)cc(=O)oc3c2)cc1OC	-	-	-	-	-	-	.	.
COc1ccc(OC)c2sc(N(CCCN(C)C)C(=O)c3ccc(S(=O)(=O)N4CCc5ccccc5C4)cc3)nc12	.	-	.	100.5	-	54.7	-	118.0
O=C(Nc1ccccc1N1CCCC1)c1cccc(-c2cc3ccccc3oc2=O)c1	-	-	-	-	-	-	.	.
COCC(=O)/C=C1\Sc2ccccc2N1C	-	-	-	-	-	-	.	.
Cc1sc2nc[nH]c(=O)c2c1-c1ccc(Cl)cc1	-	-	-	-	-	-	.	.
